pIC50: −log10 of the molar value. Values after ≈ are worked out from the molar mass of the structure shown. Active and inactive are the calls of the source. The rule behind the calls is not given here.
How the values were obtained:
[1] = Cytotoxicity against human SW707 cells after 72 hrs by crystal violet staining method; format: ADME, cell-based; conditions: SW707, 72 h
CAPAN-1 = experiment: Cytotoxicity against human Capan1 cells after 72 hrs by crystal violet staining method; format: ADME, cell-based; conditions: CAPAN-1, 72 h
Ca-Ski = experiment: Cytotoxicity against human CaSki cells after 72 hrs by crystal violet staining method; format: ADME, cell-based
Calu-6 = experiment: Cytotoxicity against human Calu6 cells after 72 hrs by crystal violet staining method; format: ADME, cell-based; conditions: Calu-6, 72 h
MeWo = experiment: Cytotoxicity against human MeWo cells after 72 hrs by crystal violet staining method; format: ADME, cell-based
A-431 = experiment: Cytotoxicity against human A431 cells after 72 hrs by crystal violet staining method; format: ADME, cell-based; conditions: A-431, 72 h
[2] = Cytotoxicity against human Flow 2002 cells after 72 hrs by crystal violet staining method; format: ADME, cell-based; conditions: Flow 2002, 72 h
HaCaT = experiment: Cytotoxicity against human HaCaT cells after 72 hrs by crystal violet staining method; format: ADME, cell-based
Staphylococcus aureus [3] = experiment: microbe, parasite or virus in culture; format: functional; conditions: NCTC 10442
Staphylococcus aureus [4] = experiment: microbe, parasite or virus in culture; format: functional; conditions: ATCC 25923
[5] = Inhibition of Staphylococcus aureus MurA2 expressed in Escherichia coli BL21(lambdaDE3) using UNAG and PEP as substrate incubated for 10 mins prior to PEP addition measured after 60 mins by spectrophotometric analysis; conditions: read-out: IC50
[6] = Inhibition of Pseudomonas aeruginosa MurA expressed in Escherichia coli BL21(lambdaDE3) using UNAG and PEP as substrate incubated for 10 mins prior to PEP addition measured after 60 mins by spectrophotometric analysis; conditions: read-out: IC50
[7] = target: UDP-N-acetylglucosamine 1-carboxyvinyltransferase (Escherichia coli K-12, UniProt P0A749, C115D); experiment: Inhibition of Escherichia coli MurA C115D mutant expressed in Escherichia coli BL21(lambdaDE3) using UNAG and PEP as substrate incubated for 10 mins prior to PEP addition measured after 60 mins by spectrophotometric analysis; conditions: read-out: IC50
[8] = target: T1, UDP-N-acetylglucosamine 1-carboxyvinyltransferase (Escherichia coli K-12, UniProt P0A749); experiment: Inhibition of Escherichia coli MurA expressed in Escherichia coli BL21(lambdaDE3) using UNAG and PEP as substrate incubated for 10 mins prior to PEP addition measured after 60 mins by spectrophotometric analysis; conditions: read-out: IC50
Pseudomonas aeruginosa = experiment: microbe, parasite or virus in culture; format: functional; conditions: ATCC 27853
Escherichia coli [9] = experiment: microbe, parasite or virus in culture; format: functional; conditions: ATCC 25922
[10] = target: T1, UDP-N-acetylglucosamine 1-carboxyvinyltransferase; experiment: Induction of Escherichia coli MurA-mediated 2-bromo-5-(2-nitrovinyl)furan formation assessed as enzyme-(R)-methyl 3-mercapto-2-(6-methoxy-2-oxo-2H-chromene-3-carboxamido)propanoate adduct level at 200 to 300 uM after 1 hr by SDS-PAGE analysis
Outline: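 E. coli MurA was incubated with the fluorescent coumarin cysteine thiol, with or without test compound. After 1 h, aliquots were quenched in non-reducing Laemmli buffer (one sample in reducing buffer), heated to 95 °C for 3 min and run on 12% SDS-PAGE. Protein-bound fluorophore was imaged at 365 nm excitation.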

[11] = Drug degradation assessed as 5-bromofuran-2-carbaldehyde formation at 100 uM by HPLC-UV analysis in absence of MurA; format: physicochemical
Outline: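 Test compound (100 µM) was held under standard MurA assay buffer conditions without enzyme, then stopped at several time points. HPLC-UV used a C18 column, 37 °C, and a 0.1% TFA water/acetonitrile gradient. Aldehyde formation was followed at 290 nm.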

[12] = tested on: UDP-N-acetylglucosamine 1-carboxyvinyltransferase (Escherichia coli K-12), P0A749 [C115D]; experiment: Inhibition of Escherichia coli MurA C115D mutant expressed in Escherichia coli BL21(lambdaDE3) using UNAG and PEP as substrate at 50 to 500 uM incubated for 30 mins by 2,2'-dithiopyridine based spectrophotometric analysis
Outline: (§1)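 MurA (wild-type or C115D) was incubated with test compound at an equimolar ratio or 10-fold excess in 50 mM Tris pH 7.8 at room temperature for 30 min. 2,2'-Dithiodipyridine was then added in 0.5 M citrate pH 4 with 6 M urea for 30 min and quenched with 4% TFA. 2-Thiopyridone was measured by HPLC at 342 nm against a compound-free control.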

[13] = target: UDP-N-acetylglucosamine 1-carboxyvinyltransferase (Escherichia coli K-12) (UniProt P0A749); experiment: Inhibition of Escherichia coli MurA expressed in Escherichia coli BL21(lambdaDE3) using UNAG and PEP as substrate at 50 to 500 uM incubated for 30 mins by 2,2'-dithiopyridine based spectrophotometric analysis; outline: as §1
[14] = Induction of GSSG formation in citrate buffer at 100 uM by RP-LC/MS analysis
[15] = Induction of GSH-adduct formation in citrate buffer at100 uM by RP-LC/MS analysis; conditions: 100 µM
[16] = Prodrug activation in citrate buffer assessed as debromination at 100 uM at pH 6 in presence of GSH; format: physicochemical; conditions: pH 6, 100 µM
Outline: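 Inhibitor and glutathione, each at 100 µM final, in 50 mM sodium citrate pH 6.0. Aliquots were withdrawn every 30 s for 3 min and at 4 and 5 min, quenched, and analysed by reversed-phase HPLC-UV.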

[17] = Half life of the compound in Muller-Hinton medium at 100 uM at pH 5.8; format: physicochemical
Outline: (§2)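 Compound (100 µM) was dissolved in Müller-Hinton medium (pH 7.2, or adjusted to pH 5.8) and aliquots were injected onto HPLC at different time points. Parent disappearance was read at 390 nm. Half-life came from a first-order plot of log peak area versus time, t1/2 = ln2/kobs.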

[18] = Drug degradation in Muller-Hinton medium assessed as disappearance of parent compound at 100 uM at pH 7.2 by HPLC-UV analysis; format: physicochemical; conditions: buffer, pH 7.2, 100 µM; TDE = time-dependent effect; outline: as §2
[19] = Half life of the compound in Muller-Hinton medium at 100 uM at pH 7.2; format: physicochemical; outline: as §2
[20] = Half life of the compound in citrate buffer at pH 6
[21] = Half life of the compound in tris buffer at pH 7.8
[22] = Cytotoxicity against human lymphoblastoid cells assessed as cell vaibility at 3.4 uM; format: cell-based; conditions: read-out: Activity
[23] = target: UDP-N-acetylglucosamine 1-carboxyvinyltransferase (Escherichia coli K-12) (UniProt P0A749); experiment: Irreversible inhibition of Escherichia coli MurA expressed in Escherichia coli BL21(lambdaDE3) using UNAG and PEP as substrate at 1.25 uM incubated up to 80 min prior to PEP addition measured after 60 mins by spectrophotometric analysis; conditions: TDE = time-dependent effect
Outline: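 Phosphate-release MurA assay: 12 nM E. coli MurA, 250 µM UNAG, 125 µM PEP, 25 mM Tris pH 7.8, 0.1% BSA, 37 °C. The pre-incubation period of inhibitor with enzyme was varied before PEP addition. Reaction ran 60 min, was stopped with malachite green reagent, and read at 620 nm.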

[24] = target: UDP-N-acetylglucosamine 1-carboxyvinyltransferase (Escherichia coli K-12) (UniProt P0A749); experiment: Inhibition of Escherichia coli MurA expressed in Escherichia coli BL21(lambdaDE3) using UNAG and PEP as substrate at 5 uM incubated for 10 mins […] measured after 60 mins by spectrophotometric analysis
Outline: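 MurA (12 nM) was pre-incubated with UNAG and inhibitor for 10 min at 37 °C, and the reaction was started with PEP. Final conditions: UNAG 250 µM, PEP 125 µM, 25 mM Tris pH 7.8, 0.1% BSA, 1% DMSO. After 60 min at 37 °C, malachite green/molybdate reagent was added and phosphate was read at 620 nm after 10 min. Run in triplicate.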

Dengue virus = conditions: at 50 µM
[25] = target: Prothrombin (Homo sapiens) (UniProt P00734); conditions: at 25 µM
[26] = target: Methionine aminopeptidase 2 (Homo sapiens) (UniProt P50579); conditions: at 10 µM
[27] = target: Methionine aminopeptidase 1 (Homo sapiens) (UniProt P53582); conditions: at 10 µM
Escherichia coli [28] = conditions: at 10 µM

Sequence of UDP-N-acetylglucosamine 1-carboxyvinyltransferase (Escherichia coli K-12) (P0A749 whole entry): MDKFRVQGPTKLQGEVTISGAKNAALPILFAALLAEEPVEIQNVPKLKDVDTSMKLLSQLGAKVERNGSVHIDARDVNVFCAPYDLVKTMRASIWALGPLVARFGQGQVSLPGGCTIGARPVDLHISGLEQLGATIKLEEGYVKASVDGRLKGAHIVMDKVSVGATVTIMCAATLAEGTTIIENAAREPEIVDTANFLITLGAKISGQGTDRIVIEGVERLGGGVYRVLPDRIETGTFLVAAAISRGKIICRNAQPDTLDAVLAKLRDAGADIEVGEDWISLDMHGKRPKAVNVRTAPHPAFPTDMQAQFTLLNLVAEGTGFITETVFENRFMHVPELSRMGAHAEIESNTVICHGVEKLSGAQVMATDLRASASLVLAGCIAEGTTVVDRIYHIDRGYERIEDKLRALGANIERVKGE
T1 sequence (P0A749 whole entry): as above
Sequence of UDP-N-acetylglucosamine 1-carboxyvinyltransferase (Escherichia coli K-12), P0A749 [C115D] (P0A749 whole entry C115D): as the sequence (P0A749 whole entry) above, with C115D counted along it
Sequence of UDP-N-acetylglucosamine 1-carboxyvinyltransferase (Escherichia coli K-12, UniProt P0A749, C115D) (P0A749 whole entry C115D): as the sequence (P0A749 whole entry) above, with C115D counted along it
Sequence of Methionine aminopeptidase 2 (Homo sapiens) (P50579 2-478 limits assumed): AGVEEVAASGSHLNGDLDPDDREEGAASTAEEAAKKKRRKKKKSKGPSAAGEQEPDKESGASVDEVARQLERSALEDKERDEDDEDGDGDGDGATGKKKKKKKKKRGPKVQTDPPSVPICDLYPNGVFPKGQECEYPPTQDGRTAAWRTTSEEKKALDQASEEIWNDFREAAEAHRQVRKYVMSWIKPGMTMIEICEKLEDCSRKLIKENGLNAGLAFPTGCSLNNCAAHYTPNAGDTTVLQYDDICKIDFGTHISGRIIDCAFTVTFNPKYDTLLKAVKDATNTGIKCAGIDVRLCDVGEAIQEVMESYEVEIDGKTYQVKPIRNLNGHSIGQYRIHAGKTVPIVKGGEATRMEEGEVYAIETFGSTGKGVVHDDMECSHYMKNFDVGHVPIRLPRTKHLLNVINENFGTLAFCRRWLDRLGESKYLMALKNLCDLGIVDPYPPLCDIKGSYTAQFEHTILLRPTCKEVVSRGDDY

O=[N+]([O-])/C(Br)=C/c1ccc(Br)o1 gave a pIC50 [1] of 4.33, a pIC50 (CAPAN-1) of 4.44 and a pIC50 (Ca-Ski) of 4.30. For the same compound, the pIC50 (Calu-6) was 5.00, the pIC50 (MeWo) was 4.37 and the pIC50 (A-431) was 4.62. The pIC50 [2] was 5.05, the pIC50 (HaCaT) was 4.48 and the MIC (Staphylococcus aureus [3]) was 4 µg/mL (≈ 13.5 µM). For the same compound, the MIC (Staphylococcus aureus [4]) was 4 µg/mL (≈ 13.5 µM), the pIC50 [5] was 5.41 and the pIC50 [6] was 5.55. The pIC50 [7] was 4.73, the pIC50 [8] was 5.55 and the MIC (Pseudomonas aeruginosa) was 2 µg/mL (≈ 6.74 µM). For the same compound, the MIC (Escherichia coli [9]) was 4 µg/mL (≈ 13.5 µM), the Drug metabolism [10] was “Active” and the Stability [11] was “Unstable”. The inhibition [12] was “Active”, the inhibition [13] was “Active” and the Activity [14] was “Not Active”. The Activity [15] was “Not Active”, the Drug metabolism [16] was “Active” and the half-life at 100 µM [17] was 60 min. For the same compound, the Drug degradation [18] was “tde”, the half-life at 100 µM [19] was 8 min and the half-life [20] was 360 min. For the same compound, the half-life [21] was 30 min, the viability at 3.4 µM [22] was greater than 70% and the inhibition [23] was “tde”. For the same compound, the inhibition [24] was “Active”, the inhibition (Dengue virus) was 12% and the inhibition [25] was 8%. For the same compound, the inhibition [26] was 13%, the inhibition [27] was “inactive” and the inhibition (Escherichia coli [28]) was 85%.

Reference: ChEMBL document CHEMBL2331445, “Chemical, biochemical and microbiological properties of a brominated nitrovinylfuran with broad-spectrum antibacterial activity” (Bioorg Med Chem, 2013)
